Measurements from ChEMBL document CHEMBL2331548, “Identification of N-acyl 4-(3-pyridonyl)phenylalanine derivatives and their orally active prodrug esters as dual acting α4β1 and α4β7 receptor antagonists” (Bioorg Med Chem Lett, 2013).
≈ marks a conversion by molar mass, not a printed value. Values belong to the compound of their own block, whether it stands above or below them. Calls of active or inactive are those of the source. The rule behind the calls is not given here.

Legend:
Cynomolgus monkey [1] = experiment: Antiinflammatory activity in cynomolgus monkey challenged with aerosolized Ascaris suum extract assessed as reduction in eosinophils influx into lungs at 10 and 30 mg/kg, po administered 2 hrs before antigen challenge measured 24 hrs after antigen challenge; assay type: functional, organism-based; parameters: dose 30 mg/kg; conditions: Macaca fascicularis
How it was run: (§1)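 Cynomolgus monkeys (atopic) dosed orally at 10 or 30 mg/kg, or vehicle, then challenged 2 h later with aerosolized Ascaris suum extract. Bronchiolar lavage fluid collected 24 h post-challenge and inflammatory cells counted by type (macrophages, neutrophils, eosinophils, lymphocytes, total) as cells ×10^4/mL.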

[2] = Apparent permeability across human Caco2 cells; assay type: ADME, cell-based; conditions: Caco-2
Macaca fascicularis [3] = experiment: AUC in monkey assessed as (2S)-2-(2,6-dichlorobenzamido)-3-(4-(2-hydroxy-1,6-dimethyl-4-(trifluoromethyl)-1,2-dihydropyridin-3-yl)phenyl)propanoic acid level at 30 mg/kg, po; conditions: cynomolgus monkey, in vivo
[4] = Stability in monkey liver microsomes assessed as prodrug hydrolysis; assay type: ADME, Macaca mulatta, Microsome; conditions: rhesus monkey
How it was run: (§2)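 Ester prodrug incubated in liver microsomal preparations from mouse, rat, dog, monkey and human; percent of ester remaining followed at 0, 10, 30 and 90 min. A buffer-only incubation without microsomes served as control.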

Liver microsomes [5] = experiment: Stability in rat liver microsomes assessed as prodrug hydrolysis; assay type: ADME, Microsome; how it was run: as §2
hERG (KCNH2) = hERG (KCNH2) (Homo sapiens, UniProt Q12809); experiment: Inhibition of human ERG
Chain of hERG (KCNH2) (Q12809 whole entry): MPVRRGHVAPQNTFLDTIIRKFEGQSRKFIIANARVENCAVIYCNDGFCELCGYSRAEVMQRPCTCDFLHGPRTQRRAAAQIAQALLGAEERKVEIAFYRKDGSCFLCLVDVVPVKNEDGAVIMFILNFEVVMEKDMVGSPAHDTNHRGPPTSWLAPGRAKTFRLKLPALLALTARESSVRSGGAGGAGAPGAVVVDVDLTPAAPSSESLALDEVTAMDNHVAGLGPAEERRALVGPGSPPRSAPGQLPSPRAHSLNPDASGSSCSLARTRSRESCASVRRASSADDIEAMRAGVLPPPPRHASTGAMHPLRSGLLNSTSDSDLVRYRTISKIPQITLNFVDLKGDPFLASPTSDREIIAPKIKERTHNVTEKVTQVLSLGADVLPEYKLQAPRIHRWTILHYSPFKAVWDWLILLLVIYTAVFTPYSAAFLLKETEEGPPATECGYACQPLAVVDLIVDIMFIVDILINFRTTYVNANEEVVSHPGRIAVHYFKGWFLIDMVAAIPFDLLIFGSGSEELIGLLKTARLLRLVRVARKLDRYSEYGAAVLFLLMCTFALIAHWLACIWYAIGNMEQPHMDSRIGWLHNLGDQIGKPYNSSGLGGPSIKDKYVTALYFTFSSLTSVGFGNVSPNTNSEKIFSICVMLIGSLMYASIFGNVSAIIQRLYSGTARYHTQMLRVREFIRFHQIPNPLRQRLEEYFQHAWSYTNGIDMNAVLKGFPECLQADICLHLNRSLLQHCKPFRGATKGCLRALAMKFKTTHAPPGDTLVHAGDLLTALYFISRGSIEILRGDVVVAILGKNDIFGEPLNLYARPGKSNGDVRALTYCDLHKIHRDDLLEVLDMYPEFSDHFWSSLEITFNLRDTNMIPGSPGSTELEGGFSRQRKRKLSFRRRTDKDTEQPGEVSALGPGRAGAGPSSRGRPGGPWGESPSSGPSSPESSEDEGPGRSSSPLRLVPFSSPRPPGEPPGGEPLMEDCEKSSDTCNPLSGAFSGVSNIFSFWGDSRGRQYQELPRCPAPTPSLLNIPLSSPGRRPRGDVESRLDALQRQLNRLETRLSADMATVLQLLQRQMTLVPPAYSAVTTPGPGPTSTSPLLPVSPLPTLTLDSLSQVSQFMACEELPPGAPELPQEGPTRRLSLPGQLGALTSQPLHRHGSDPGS

Cynomolgus monkey [6] = experiment: Antiinflammatory activity in cynomolgus monkey challenged with aerosolized Ascaris suum extract assessed as reduction in lymphocytes influx into lungs at 10 and 30 mg/kg, po administered 2 hrs before antigen challenge measured 24 hrs after antigen challenge; assay type: functional, organism-based; parameters: dose 30 mg/kg; conditions: Macaca fascicularis; how it was run: as §1
[7] = Stability in simulated intestinal fluid at pH 7.5 assessed as half life; assay type: physicochemical; conditions: simulated gi fluid
[8] = Solubility in simulated gastric fluid at pH 2.0; assay type: physicochemical
Rattus norvegicus [9] = experiment: AUC in rat assessed as (2S)-2-(2,6-dichlorobenzamido)-3-(4-(2-hydroxy-1,6-dimethyl-4-(trifluoromethyl)-1,2-dihydropyridin-3-yl)phenyl)propanoic acid level at 50 mg/kg, po; assay type: ADME, organism-based, Plasma; parameters: dose 50 mg/kg, route oral; conditions: in vivo
How it was run: (§3)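 Ester prodrug given orally (rat and dog 50 mg/kg, monkey 30 mg/kg). Plasma exposure measured as the parent acid, reported as AUC and Cmax; bioavailability (F%) calculated for the acid.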

Liver [10] = experiment: Stability in mouse liver microsomes assessed as prodrug hydrolysis; assay type: ADME, Microsome; how it was run: as §2
[11] = Oral bioavailability in rat at 50 mg/kg; assay type: ADME, organism-based; conditions: in vivo; how it was run: as §3
[12] = Oral bioavailability in rat; assay type: ADME, organism-based; conditions: in vivo
[13] = Solubility in simulated intestinal fluid at pH 7.5; assay type: physicochemical
[14] = Oral bioavailability in dog at 50 mg/kg; assay type: ADME, organism-based, Canis lupus familiaris; conditions: in vivo; how it was run: as §3
Macaca fascicularis [15] = experiment: Oral bioavailability in monkey at 30 mg/kg; conditions: cynomolgus monkey, in vivo
Cynomolgus monkey [16] = experiment: Antiinflammatory activity in cynomolgus monkey challenged with aerosolized Ascaris suum extract assessed as reduction in neutrophils influx into lungs at 10 and 30 mg/kg, po administered 2 hrs before antigen challenge measured 24 hrs after antigen challenge; assay type: functional, organism-based; parameters: dose 30 mg/kg; conditions: Macaca fascicularis; how it was run: as §1
Canis familiaris [17] = experiment: Cmax in dog at 50 mg/kg, po; assay type: ADME, organism-based, Canis lupus familiaris; parameters: dose 50 mg/kg, route oral; conditions: in vivo; how it was run: as §3
Rattus norvegicus [18] = experiment: Cmax in rat at 50 mg/kg, po; assay type: ADME, organism-based; parameters: dose 50 mg/kg, route oral; conditions: in vivo; how it was run: as §3
Cynomolgus monkey [19] = experiment: Antiinflammatory activity in cynomolgus monkey challenged with aerosolized Ascaris suum extract assessed as reduction in total leukocytes influx into lungs at 10 and 30 mg/kg, po administered 2 hrs before antigen challenge measured 24 hrs after antigen challenge; assay type: functional, organism-based; parameters: dose 30 mg/kg; conditions: Macaca fascicularis; how it was run: as §1
Canis familiaris [20] = experiment: AUC in dog assessed as (2S)-2-(2,6-dichlorobenzamido)-3-(4-(2-hydroxy-1,6-dimethyl-4-(trifluoromethyl)-1,2-dihydropyridin-3-yl)phenyl)propanoic acid level at 50 mg/kg, po; assay type: ADME, organism-based, Canis lupus familiaris, Plasma; parameters: dose 50 mg/kg, route oral; conditions: in vivo; how it was run: as §3
Plasma = experiment: Stability in dog plasma assessed as unchanged prodrug level on days 1 and 6; assay type: ADME, cell-free, Canis lupus familiaris
How it was run: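 Unchanged prodrug measured in dog plasma on days 1 and 6 of subchronic safety studies after dosing with the ester prodrug.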

Liver [21] = experiment: Stability in dog liver microsomes assessed as prodrug hydrolysis; assay type: ADME, Canis lupus familiaris, Microsome; how it was run: as §2
Liver microsomes [22] = experiment: Stability in human liver microsomes assessed as prodrug hydrolysis; assay type: ADME, Microsome; how it was run: as §2
[23] = Oral bioavailability in dog; assay type: ADME, organism-based, Canis lupus familiaris; conditions: in vivo
[24] = Solubility in water; assay type: physicochemical
[25] = Clearance in rat at 10 mg/kg, iv; assay type: ADME, organism-based; parameters: dose 10 mg/kg, route intravenous; conditions: in vivo
How it was run: (§4)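 Intravenous pharmacokinetics of the acid: rat and dog dosed at 10 mg/kg, monkey at 15 mg/kg. AUC (ng h/mL), clearance (mL/min/kg) and Vss (mL/kg) derived from plasma levels.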

[26] = Clearance in dog at 10 mg/kg, iv; assay type: ADME, organism-based, Canis lupus familiaris; parameters: dose 10 mg/kg, route intravenous; conditions: in vivo; how it was run: as §4
[27] = AUC in monkey at 15 mg/kg, iv; conditions: cynomolgus monkey, plasma
Integrin alpha-4/beta-1 [28] = target: T1, Integrin alpha-4/beta-1 (Homo sapiens, UniProt P05556+P13612); experiment: Inhibition of human VCAM1 binding to integrin alpha4beta1 receptor in human Ramos cells labeled with Calcein AM; assay type: cell-based
T1 sequence (P05556 whole entry, one chain of several): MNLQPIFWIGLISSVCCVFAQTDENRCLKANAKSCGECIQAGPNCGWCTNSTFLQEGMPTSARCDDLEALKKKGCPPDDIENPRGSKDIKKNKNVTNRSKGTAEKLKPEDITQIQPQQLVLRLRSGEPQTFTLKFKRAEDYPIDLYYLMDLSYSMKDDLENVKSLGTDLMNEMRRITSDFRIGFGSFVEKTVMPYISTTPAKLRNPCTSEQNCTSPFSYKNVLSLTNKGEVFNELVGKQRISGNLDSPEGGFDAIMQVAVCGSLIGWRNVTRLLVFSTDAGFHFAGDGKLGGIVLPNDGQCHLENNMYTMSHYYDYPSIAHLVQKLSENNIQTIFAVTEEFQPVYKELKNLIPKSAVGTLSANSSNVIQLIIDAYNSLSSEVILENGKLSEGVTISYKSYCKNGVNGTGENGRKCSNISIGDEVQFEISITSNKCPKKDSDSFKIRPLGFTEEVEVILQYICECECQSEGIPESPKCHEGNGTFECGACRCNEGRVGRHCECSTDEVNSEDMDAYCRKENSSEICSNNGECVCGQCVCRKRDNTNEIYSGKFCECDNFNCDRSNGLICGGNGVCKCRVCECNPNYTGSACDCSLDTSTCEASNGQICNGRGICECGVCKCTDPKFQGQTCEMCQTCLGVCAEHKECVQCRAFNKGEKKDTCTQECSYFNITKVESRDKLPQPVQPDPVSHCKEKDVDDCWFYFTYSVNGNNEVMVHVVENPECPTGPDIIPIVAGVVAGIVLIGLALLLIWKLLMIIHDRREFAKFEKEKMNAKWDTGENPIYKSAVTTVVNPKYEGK
How it was run: (§5)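 Serially diluted compound tested for blocking adhesion of Calcein AM-labelled cells to recombinant human counter-ligand: RAMOS cells on VCAM-1 (α4β1) and RPMI 8866 cells on MAdCAM-1 (α4β7). Cells activated beforehand in Mn2+-containing binding buffer for maximal activation. IC50 taken from fluorescence; RO0270608 run on every plate, and relative potency expressed as fold versus this control because cell activity drifted with passage.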

[29] = AUC in dog at 10 mg/kg, iv; assay type: ADME, organism-based, Canis lupus familiaris; parameters: dose 10 mg/kg, route intravenous; conditions: plasma; how it was run: as §4
[30] = Clearance in monkey at 15 mg/kg, iv; conditions: cynomolgus monkey, in vivo
[31] = AUC in rat at 10 mg/kg, iv; assay type: ADME, organism-based; parameters: dose 10 mg/kg, route intravenous; conditions: plasma; how it was run: as §4
Integrin alpha-4/beta-1 [32] = target: T1, Integrin alpha-4/beta-1; experiment: Inhibition of human VCAM1 binding to integrin alpha4beta1 receptor in human Ramos cells labeled with Calcein AM relative to RO0270608; assay type: cell-based; how it was run: as §5
Integrin alpha-4/beta-7 = target: T2, Integrin alpha-4/beta-7 (Homo sapiens, UniProt P13612+P26010); experiment: Inhibition of human MAdCAM1 binding to integrin alpha4beta7 receptor in human RPMI 8866 cells labeled with Calcein AM; assay type: cell-based; how it was run: as §5
T2 sequence (P13612 whole entry): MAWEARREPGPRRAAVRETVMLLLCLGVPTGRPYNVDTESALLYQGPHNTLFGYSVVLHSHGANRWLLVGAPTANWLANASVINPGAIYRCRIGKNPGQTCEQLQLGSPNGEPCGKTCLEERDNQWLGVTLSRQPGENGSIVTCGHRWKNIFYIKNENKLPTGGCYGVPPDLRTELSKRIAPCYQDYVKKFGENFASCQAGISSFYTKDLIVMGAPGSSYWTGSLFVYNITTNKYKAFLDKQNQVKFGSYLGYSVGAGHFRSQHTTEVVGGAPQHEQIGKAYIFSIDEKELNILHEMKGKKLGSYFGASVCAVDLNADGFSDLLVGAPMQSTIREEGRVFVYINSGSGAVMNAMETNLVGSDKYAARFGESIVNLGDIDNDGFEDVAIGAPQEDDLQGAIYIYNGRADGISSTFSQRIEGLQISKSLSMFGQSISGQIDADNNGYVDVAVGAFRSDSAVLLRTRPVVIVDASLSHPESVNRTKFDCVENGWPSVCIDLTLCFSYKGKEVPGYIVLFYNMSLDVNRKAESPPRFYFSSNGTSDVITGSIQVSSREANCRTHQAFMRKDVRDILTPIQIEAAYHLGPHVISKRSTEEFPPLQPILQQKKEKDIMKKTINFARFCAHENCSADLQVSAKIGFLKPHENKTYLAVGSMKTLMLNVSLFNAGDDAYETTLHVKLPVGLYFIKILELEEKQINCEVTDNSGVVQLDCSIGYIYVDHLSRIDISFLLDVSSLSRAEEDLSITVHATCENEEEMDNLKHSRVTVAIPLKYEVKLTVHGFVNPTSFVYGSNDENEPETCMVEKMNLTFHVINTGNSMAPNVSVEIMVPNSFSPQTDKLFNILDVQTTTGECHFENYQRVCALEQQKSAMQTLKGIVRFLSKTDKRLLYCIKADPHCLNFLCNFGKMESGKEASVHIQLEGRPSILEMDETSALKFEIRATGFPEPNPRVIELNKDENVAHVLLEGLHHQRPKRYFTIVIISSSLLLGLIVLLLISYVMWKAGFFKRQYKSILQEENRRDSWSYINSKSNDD
T2 sequence (P26010 whole entry): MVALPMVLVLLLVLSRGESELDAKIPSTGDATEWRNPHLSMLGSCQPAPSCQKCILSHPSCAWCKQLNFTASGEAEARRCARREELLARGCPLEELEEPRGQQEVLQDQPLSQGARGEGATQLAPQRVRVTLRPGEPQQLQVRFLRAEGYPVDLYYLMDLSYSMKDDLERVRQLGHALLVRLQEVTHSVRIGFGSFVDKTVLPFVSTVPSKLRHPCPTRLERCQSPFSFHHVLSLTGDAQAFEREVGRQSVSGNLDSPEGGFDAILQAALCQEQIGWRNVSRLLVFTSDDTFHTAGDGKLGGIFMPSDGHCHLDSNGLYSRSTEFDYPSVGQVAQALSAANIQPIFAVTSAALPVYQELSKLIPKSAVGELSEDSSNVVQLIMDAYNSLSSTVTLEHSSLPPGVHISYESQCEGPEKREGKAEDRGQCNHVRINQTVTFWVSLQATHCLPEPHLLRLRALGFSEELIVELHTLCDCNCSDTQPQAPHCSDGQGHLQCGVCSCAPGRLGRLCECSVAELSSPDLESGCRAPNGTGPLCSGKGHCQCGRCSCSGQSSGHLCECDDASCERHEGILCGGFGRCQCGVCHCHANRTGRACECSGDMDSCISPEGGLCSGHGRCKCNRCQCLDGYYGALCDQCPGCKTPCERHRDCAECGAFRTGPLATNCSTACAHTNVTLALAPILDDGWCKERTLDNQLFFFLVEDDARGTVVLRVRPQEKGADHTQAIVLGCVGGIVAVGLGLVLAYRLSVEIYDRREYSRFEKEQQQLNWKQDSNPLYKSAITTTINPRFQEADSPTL

[33] = target: Integrin alpha-4/beta-7 (Homo sapiens) (UniProt P13612+P26010); experiment: Inhibition of human MAdCAM1 binding to integrin alpha4beta7 receptor in human RPMI 8866 cells labeled with Calcein AM relative to RO0270608; assay type: cell-based; how it was run: as §5

Papp [2]: 16.5 ×10⁻⁶ cm/s
AUC (Macaca fascicularis [3]): 30150 ng·h/mL
Stability [4]: Unstable
Stability (Liver microsomes [5]): Unstable
Stability [7]: Stable
solubility ([8]; simulated gastric fluid, read-out: solubility): 3900 µg/mL (≈ 5960 µM)
AUC (Rattus norvegicus [9]): 6100 ng·h/mL
Stability (Liver [10]): Unstable
bioavailability [11]: 11%
bioavailability [12]: 11%
solubility [13]: 330 µg/mL (≈ 504 µM)
bioavailability [14]: 13%
bioavailability (Macaca fascicularis [15]): 46%
Cmax (Canis familiaris [17]): 2400 ng/mL
Cmax (Rattus norvegicus [18]): 2500 ng/mL
AUC (Canis familiaris [20]): 6420 ng·h/mL
Stability (Plasma): 10%
Stability (Liver [21]): Stable
Stability (Liver microsomes [22]): Stable
Structure (SMILES): Cc1cc(C(F)(F)F)c(-c2ccc(C[C@H](NC(=O)c3c(Cl)cccc3Cl)C(=O)OCCCN3CCOCC3)cc2)c(=O)n1C
Activity (Cynomolgus monkey [1]): Active
IC20 (hERG (KCNH2)): 2900 nM
Activity (Cynomolgus monkey [6]): Active
Activity (Cynomolgus monkey [16]): Active
Activity (Cynomolgus monkey [19]): Active

Papp [2]: 27.1 ×10⁻⁶ cm/s
Stability [7]: Stable
solubility ([8]; simulated gi fluid, BLD = below limit of detection): BLD
bioavailability [23]: 2%
bioavailability [12]: 18%
solubility [24]: 6 µg/mL (≈ 10.8 µM)
Structure (SMILES): CCOC(=O)[C@H](Cc1ccc(-c2c(C(F)(F)F)cc(C)n(C)c2=O)cc1)NC(=O)c1c(Cl)cccc1Cl
IC20 (hERG (KCNH2)): 2700 nM

Papp [2]: 0.14 ×10⁻⁶ cm/s
clearance [25]: 15.7 mL/min/kg
clearance [26]: 16.5 mL/min/kg
AUC [27]: 35100 ng·h/mL
IC50 (Integrin alpha-4/beta-1 [28]): 32 nM
AUC [29]: 10900 ng·h/mL
clearance [30]: 3 mL/min/kg
AUC [31]: 10900 ng·h/mL
Ratio IC50 (Integrin alpha-4/beta-1 [32]): 0.81
IC50 (Integrin alpha-4/beta-7): 42 nM
Ratio IC50 [33]: 6.5
Structure (SMILES): Cc1cc(C(F)(F)F)c(-c2ccc(C[C@H](NC(=O)c3c(Cl)cccc3Cl)C(=O)O)cc2)c(=O)n1C
